Measured values from ChEMBL document CHEMBL3045697, “Acaricidal activity of clove bud oil compounds against Dermatophagoides farinae and Dermatophagoides pteronyssinus (Acari: Pyroglyphidae)” (2003).
Calls of active or inactive are those of the source. The rule behind the calls is not given here.

Legend:
Dermatophagoides farinae [1] = experiment: whole plant or invertebrate; type: functional; conditions: 24 h
[2] = tested on: Dermatophagoides pteronyssinus; experiment: whole plant or invertebrate; type: functional; conditions: 24 h
Dermatophagoides farinae [3] = experiment: whole plant or invertebrate; type: functional; conditions: 24 h; remark: listed apart in the source
[4] = tested on: Dermatophagoides pteronyssinus; experiment: whole plant or invertebrate; type: functional; conditions: 24 h; remark: listed apart in the source
Dermatophagoides farinae [5] = experiment: Acaricidal activity against Dermatophagoides farinae assessed as mortality at 38.2 ug/cm2 after 72 hr by fabric disk assay relative to untreated control; type: functional
Summary of the method: (§1)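 Test material in 20 µL ethanol is applied to a 5 cm black cotton fabric disk, and control disks get ethanol alone. After drying 30 s, each disk goes into a covered 5 cm Petri dish with 25 adult mites (7–10 days old), held at 25 ± 1 °C, 75% RH, in darkness. Mortality is scored at 24, 48 and 72 h under a 20× binocular microscope, dead meaning no appendage movement when prodded with a pin. Three replicates; mean ± SE reported.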

Dermatophagoides farinae [6] = experiment: Acaricidal activity against Dermatophagoides farinae assessed as mortality at 50.9 ug/cm2 after 48 hr by fabric disk assay relative to untreated control; type: functional
Summary of the method: as §1

Dermatophagoides farinae [7] = experiment: Acaricidal activity against Dermatophagoides farinae assessed as mortality at 50.9 ug/cm2 after 72 hr by fabric disk assay relative to untreated control; type: functional
Summary of the method: as §1

Dermatophagoides farinae [8] = experiment: Acaricidal activity against Dermatophagoides farinae assessed as mortality at 50.9 ug/cm2 after 24 hr by fabric disk assay relative to untreated control; type: functional
Summary of the method: as §1

Dermatophagoides farinae [9] = experiment: Acaricidal activity against Dermatophagoides farinae assessed as mortality at 38.2 ug/cm2 after 48 hr by fabric disk assay relative to untreated control; type: functional
Summary of the method: as §1

[10] = tested on: Dermatophagoides pteronyssinus; experiment: Acaricidal activity against Dermatophagoides pteronyssinus assessed as mortality at 38.2 to 50.9 ug/cm2 after 24 to 72 hr by fabric disk assay relative to untreated control; type: functional, organism-based
Summary of the method: (§2)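 Contact bioassay: compound in 20 µL ethanol applied to 5 cm black cotton fabric disks, air-dried 30 s, then placed in Petri dishes with 25 adult mites (7-10 days old). Held at 25 ± 1 °C, 75% RH, in darkness. Controls received ethanol only. Triplicate; mean ± SE.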

[11] = tested on: Dermatophagoides pteronyssinus; experiment: Acaricidal activity against Dermatophagoides pteronyssinus after 24 hr by fabric disk assay; type: functional
Dermatophagoides farinae [12] = experiment: Acaricidal activity against Dermatophagoides farinae after 24 hr by fabric disk assay; type: functional
Dermatophagoides farinae [13] = experiment: Acaricidal activity against Dermatophagoides farinae assessed as mortality at 38.2 ug/cm2 after 24 hr by fabric disk assay relative to untreated control; type: functional
Summary of the method: as §1

Dermatophagoides farinae [14] = experiment: Acaricidal activity against Dermatophagoides farinae assessed as mortality at 8 ug/cm2 after 48 hr by fabric disk assay relative to untreated control; type: functional
Summary of the method: as §1

Dermatophagoides farinae [15] = experiment: Acaricidal activity against Dermatophagoides farinae assessed as mortality at 6.4 ug/cm2 after 72 hr by fabric disk assay relative to untreated control; type: functional
Summary of the method: as §1

Dermatophagoides farinae [16] = experiment: Acaricidal activity against Dermatophagoides farinae assessed as mortality at 8 ug/cm2 after 72 hr by fabric disk assay relative to untreated control; type: functional
Summary of the method: as §1

Dermatophagoides farinae [17] = experiment: Acaricidal activity against Dermatophagoides farinae assessed as mortality at 6.4 ug/cm2 after 48 hr by fabric disk assay relative to untreated control; type: functional
Summary of the method: as §1

Dermatophagoides farinae [18] = experiment: Acaricidal activity against Dermatophagoides farinae assessed as mortality at 6.4 ug/cm2 after 24 hr by fabric disk assay relative to untreated control; type: functional
Summary of the method: as §1

[19] = tested on: Dermatophagoides pteronyssinus; experiment: Acaricidal activity against Dermatophagoides pteronyssinus assessed as mortality at 6.4 to 8 ug/cm2 after 24 to 72 hr by fabric disk assay relative to untreated control; type: functional, organism-based
Summary of the method: as §1

Dermatophagoides farinae [20] = experiment: Acaricidal activity against Dermatophagoides farinae assessed as mortality at 8 ug/cm2 after 24 hr by fabric disk assay relative to untreated control; type: functional
Summary of the method: as §1

Dermatophagoides farinae [21] = experiment: Acaricidal activity against Dermatophagoides farinae assessed as mortality at 19.1 ug/cm2 after 24 hr by fabric disk assay relative to untreated control; type: functional
Summary of the method: as §1

Dermatophagoides farinae [22] = experiment: Acaricidal activity against Dermatophagoides farinae assessed as mortality at 15.9 ug/cm2 after 72 hr by fabric disk assay relative to untreated control; type: functional
Summary of the method: as §1

[23] = tested on: Dermatophagoides pteronyssinus; experiment: Acaricidal activity against Dermatophagoides pteronyssinus assessed as mortality at 15.9 to 19.1 ug/cm2 after 24 to 72 hr by fabric disk assay relative to untreated control; type: functional, organism-based
Summary of the method: as §2

Dermatophagoides farinae [24] = experiment: Acaricidal activity against Dermatophagoides farinae assessed as mortality at 19.1 ug/cm2 after 72 hr by fabric disk assay relative to untreated control; type: functional
Summary of the method: as §1

Dermatophagoides farinae [25] = experiment: Acaricidal activity against Dermatophagoides farinae assessed as mortality at 15.9 ug/cm2 after 48 hr by fabric disk assay relative to untreated control; type: functional
Summary of the method: as §1

Dermatophagoides farinae [26] = experiment: Acaricidal activity against Dermatophagoides farinae assessed as mortality at 19.1 ug/cm2 after 48 hr by fabric disk assay relative to untreated control; type: functional
Summary of the method: as §1

Dermatophagoides farinae [27] = experiment: Acaricidal activity against Dermatophagoides farinae assessed as mortality at 15.9 ug/cm2 after 24 hr by fabric disk assay relative to untreated control; type: functional
Summary of the method: as §1

Dermatophagoides farinae [28] = experiment: Acaricidal activity against Dermatophagoides farinae assessed as mortality at 9.6 ug/cm2 after 24 hr by fabric disk assay relative to untreated control; type: functional
Summary of the method: as §1

Dermatophagoides farinae [29] = experiment: Acaricidal activity against Dermatophagoides farinae assessed as mortality at 12.7 ug/cm2 after 24 hr by fabric disk assay relative to untreated control; type: functional
Summary of the method: as §1

Dermatophagoides farinae [30] = experiment: Acaricidal activity against Dermatophagoides farinae assessed as mortality at 12.7 ug/cm2 after 72 hr by fabric disk assay relative to untreated control; type: functional
Summary of the method: as §1

Dermatophagoides farinae [31] = experiment: Acaricidal activity against Dermatophagoides farinae assessed as mortality at 9.6 ug/cm2 after 72 hr by fabric disk assay relative to untreated control; type: functional
Summary of the method: as §1

Dermatophagoides farinae [32] = experiment: Acaricidal activity against Dermatophagoides farinae assessed as mortality at 12.7 ug/cm2 after 48 hr by fabric disk assay relative to untreated control; type: functional
Summary of the method: as §1

Dermatophagoides farinae [33] = experiment: Acaricidal activity against Dermatophagoides farinae assessed as mortality at 9.6 ug/cm2 after 48 hr by fabric disk assay relative to untreated control; type: functional
Summary of the method: as §1

[34] = tested on: Dermatophagoides pteronyssinus; experiment: Acaricidal activity against Dermatophagoides pteronyssinus assessed as mortality at 9.6 to 12.7 ug/cm2 after 24 to 72 hr by fabric disk assay relative to untreated control; type: functional, organism-based
Summary of the method: as §2

| SMILES | mortality at 25.5 µg/cm2 (Dermatophagoides farinae [1]) [%] | mortality at 25.5 µg/cm2 [2] [%] | mortality at 25.5 µg/cm2 (Dermatophagoides farinae [3]) [%] | mortality at 25.5 µg/cm2 [4] [%] | LD50 [11] [microg/cm2] | LD50 (Dermatophagoides farinae [12]) [microg/cm2] | mortality at 8 µg/cm2 (Dermatophagoides farinae [14]) [%] | mortality at 6.4 µg/cm2 (Dermatophagoides farinae [15]) [%] | mortality at 8 µg/cm2 (Dermatophagoides farinae [16]) [%] | mortality at 6.4 µg/cm2 (Dermatophagoides farinae [17]) [%] | mortality at 6.4 µg/cm2 (Dermatophagoides farinae [18]) [%] | Activity [19] | mortality at 8 µg/cm2 (Dermatophagoides farinae [20]) [%] | also measured |
| --- | --- | --- | --- | --- | --- | --- | --- | --- | --- | --- | --- | --- | --- | --- |
| C/C=C\c1ccc(O)c(OC)c1 [ISOEUGENOL] | 100 | 100 | 21 | 32 |  |  |  |  |  |  |  |  |  |  |
| CCN(CC)C(=O)c1cccc(C)c1 [DIETHYLTOLUAMIDE] |  |  |  |  | 17.98 | 37.59 |  |  |  |  |  |  |  | mortality at 38.2 µg/cm2 (Dermatophagoides farinae [5]): 41%; mortality at 50.9 µg/cm2 (Dermatophagoides farinae [6]): 83%; mortality at 50.9 µg/cm2 (Dermatophagoides farinae [7]): 85%; mortality at 50.9 µg/cm2 (Dermatophagoides farinae [8]): 79%; mortality at 38.2 µg/cm2 (Dermatophagoides farinae [9]): 41%; Activity [10]: Active; mortality at 38.2 µg/cm2 (Dermatophagoides farinae [13]): 41% |
| C=CCc1ccc(O)c(OC)c1 [EUGENOL] | 100 | 100 | 11 | 21 | 3.71 | 5.47 | 85 | 50 | 85 | 50 | 50 | Active | 85 |  |
| CC=Cc1ccc(O)c(OC)c1 (mixture of isomers) [CIS/TRANS-ISOEUGENOL] |  |  |  |  | 1.55 | 5.17 | 92 | 66 | 92 | 66 | 66 | Active | 92 |  |
| C=CCc1ccc(OC(C)=O)c(OC)c1 [EUGENYL ACETATE] | 100 | 100 | 12 | 17 | 5.41 | 14.16 |  |  |  |  |  |  |  | mortality at 19.1 µg/cm2 (Dermatophagoides farinae [21]): 88%; mortality at 15.9 µg/cm2 (Dermatophagoides farinae [22]): 65%; Activity [23]: Active; mortality at 19.1 µg/cm2 (Dermatophagoides farinae [24]): 88%; mortality at 15.9 µg/cm2 (Dermatophagoides farinae [25]): 65%; mortality at 19.1 µg/cm2 (Dermatophagoides farinae [26]): 88%; mortality at 15.9 µg/cm2 (Dermatophagoides farinae [27]): 65% |
| O=C(OCc1ccccc1)c1ccccc1 [BENZYL BENZOATE] |  |  |  |  | 6.59 | 9.22 |  |  |  |  |  |  |  | mortality at 9.6 µg/cm2 (Dermatophagoides farinae [28]): 47%; mortality at 12.7 µg/cm2 (Dermatophagoides farinae [29]): 85%; mortality at 12.7 µg/cm2 (Dermatophagoides farinae [30]): 96%; mortality at 9.6 µg/cm2 (Dermatophagoides farinae [31]): 47%; mortality at 12.7 µg/cm2 (Dermatophagoides farinae [32]): 96%; mortality at 9.6 µg/cm2 (Dermatophagoides farinae [33]): 47%; Activity [34]: Active |
